{"source": "paper PMC5965255", "about": "(Neoplasia (New York, N.Y.), 2016)", "key": {"Solubility of DHA-dFdC": {"experiment": "Solubility of DHA-dFdC", "format": "physicochemical", "in_short": "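Indirect aqueous solubility used isopropyl myristate (IPM)/water partitioning. Saturated IPM solution was centrifuged (14,000 rpm, 10 min) and the supernatant measured by HPLC after methanol dilution (A1). Water was added at Vwater/VIPM 10, vortexed 5 min, left 15 min and centrifuged (14,000 rpm, 15 min). The IPM layer was re-assayed (A2) and the partition coefficient calculated from A1, A2 and the volume ratio.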"}, "[1]": {"system": "dFdC-sensitive cancer cell lines", "details": "various dFdC-sensitive cancer cell lines; cited from earlier work"}, "[2]": {"system": "Panc-1-luc human pancreatic tumors implanted SC", "experiment": "Antitumor activity in mice with subcutaneous Panc-1-luc tumors", "format": "in vivo, athymic nude mice", "details": "IP twice a week; DHA-dFdC 50 mg/kg or molar equivalent doses", "in_short": "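Male athymic nude mice (6-8 weeks) received SC injections of 5 × 10^6 Panc-1-luc cells in DMEM/Matrigel 1:1 (v/v) in the right flank. At 5-7 mm tumours (day 5), mice were randomised into 5 groups (n = 5-6). Groups got IP test compound at 50 mg/kg or molar equivalents. The vehicle was Tween 80/ethanol/water 1:0.52:8.48 with 5% w/v mannitol (dFdC in 5% mannitol). Dosing was twice weekly, up to six times. Caliper volumes were V = ½ × L1 × L2 × L2.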"}, "Panc-02 cells": {"system": "Panc-02 cells", "experiment": "MTT cytotoxicity assay", "format": "cell-based, mouse", "details": "Panc-02, high concentrations (10-100 μM)", "in_short": "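Cells seeded at 1500/well and left overnight at 37°C, 5% CO2. Treated with serial concentrations of test compound, dFdC, DHA or 1:1 molar dFdC+DHA (lipids in DMSO, dFdC in medium). Exposure: Panc-1-luc 24 h, Panc-02 48 h, BxPC-3 72 h. In a separate Panc-02 run, 10-100 μM for 4 h. Survival read by MTT; IC50 obtained by curve fitting.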"}, "tumor cells in culture": {"system": "tumor cells in culture", "details": "many tumor cells in culture; cited from earlier work"}, "[3]": {"system": "orthotopic Panc-1-luc pancreatic tumors", "experiment": "Antitumor activity in mice with orthotopic Panc-1-luc tumors", "format": "in vivo, athymic nude mice", "in_short": "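Male athymic nude mice (6-8 weeks) received ~50 μl of Panc-1-luc cells (~2 × 10^7/ml in 1:1 DMEM/Matrigel) into the pancreas under isoflurane anaesthesia. After four weeks, randomised (n = 5-7) to test compound (Tween 80/ethanol/water, 5% w/v mannitol), dFdC at molar equivalent (~0.087 […], 5% mannitol) or untreated. IP twice weekly, seven doses in total. Tumours dissected and weighed 30 days after first dose.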"}, "[4]": {"experiment": "Pancreatic tissue levels and biodistribution after IV injection", "format": "in vivo, BALB/c mice", "details": "mouse pancreas, IV 75 mg/kg, noncompartmental", "in_short": "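Healthy female BALB/c mice (17-20 weeks) received 75 mg/kg IV in Tween 80/ethanol/5% mannitol aqueous solution. Mice were euthanized at six time points from 5 to 300, n = 3-4 each. Pancreas was homogenized, extracted with ethyl acetate and analysed by HPLC: methanol/1% acetic acid 85:15, 1.2 ml/min, detection 300 nm.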"}, "[5]": {"details": "cited from earlier work"}, "Panc-1-luc cells": {"system": "Panc-1-luc cells", "details": "cited from earlier work"}}, "data": [{"compound": "CCCCCCCCCCCCCCCCCC(=O)Nc1ccn(C2OC(CO)C(O)C2(F)F)c(=O)n1", "note": "(centres unmarked) [4-(N)-stearoyl dFdC]", "values": [{"measurement": "Solubility in water", "setting": "Solubility of DHA-dFdC; direct method", "result": "1.38 ± 1.60", "unit": "µg/mL"}, {"measurement": "Solubility in water", "setting": "Solubility of DHA-dFdC; indirect method (IPM/water partitioning), room temperature", "result": "1.39 ± 0.10", "unit": "µg/mL"}, {"measurement": "Cytotoxicity compared with dFdC", "setting": "[1]", "result": "not significantly more cytotoxic than dFdC"}]}, {"compound": "CC/C=C\\C/C=C\\C/C=C\\C/C=C\\C/C=C\\C/C=C\\CCC(=O)O", "note": "[DHA, Cis-4,7,10,13,16,19-docosahexaenoic acid]", "values": [{"measurement": "Tumor growth compared with vehicle control", "setting": "[2]", "result": "did not significantly inhibit the tumor growth"}, {"measurement": "Cytotoxicity after 4 hours of coincubation", "setting": "Panc-02 cells", "result": "did not show significant cytotoxicity"}]}, {"compound": "CC/C=C\\C/C=C\\C/C=C\\C/C=C\\C/C=C\\C/C=C\\CCC(=O)O[C@@H](C(=O)O[C@H]1C[C@@]2(O)[C@@H](OC(=O)c3ccccc3)[C@@H]3[C@]4(OC(C)=O)CO[C@@H]4C[C@H](O)[C@@]3(C)C(=O)[C@H](OC(C)=O)C(=C1C)C2(C)C)[C@@H](NC(=O)c1ccccc1)c1ccccc1", "note": "[DHA-paclitaxel conjugate]", "values": [{"measurement": "Cytotoxicity compared with paclitaxel", "setting": "tumor cells in culture", "result": "not more cytotoxic than paclitaxel alone"}]}, {"compound": "Cl.Nc1ccn([C@@H]2O[C@H](CO)[C@@H](O)C2(F)F)c(=O)n1", "note": "[dFdC, 2′, 2′-difluorodeoxycytidine HCl]", "values": [{"measurement": "Tumor growth", "setting": "[3]; IP twice a week, DHA-dFdC 50 mg/kg, dFdC molar equivalent", "result": "did not show significant activity"}, {"measurement": "Cleaved lamin-A positive staining in tumors", "setting": "[3]; compared with untreated mice", "result": "not different from that in mice that were left untreated"}, {"measurement": "Tumor growth compared with vehicle control", "setting": "[2]", "result": "did not significantly inhibit the tumor growth"}, {"measurement": "AUC0 -∞ in pancreas", "setting": "[4]", "result": 787.71, "unit": "µg·min/g"}, {"measurement": "Loss of dFdC by deamination", "setting": "[5]; after intravenous administration", "result": "about 90%"}, {"measurement": "Administered dFdC excreted in the urine", "setting": "[5]", "result": "More than 99%"}, {"measurement": "Unchanged dFdC in the urine", "setting": "[5]", "result": 5, "unit": "%"}, {"measurement": "Sensitivity of Panc-1 tumor cells", "setting": "Panc-1-luc cells", "result": "resistant"}]}]}
